# Source: PubChem
# STEP inh = inhibitors of human striatal-enriched phosphatase STEP; P54829; recombinant STEP, OMFP fluorogenic substrate, fluorescence; inhibition, % at 20 µM; 360,000 compounds, 0.25% hits;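 active means inhibition at 20 µM, scaled per plate between control wells, above about 37%, limit read from the data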
#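 Also added – OMFP at 25 µM · Test system – STEP tyrosine phosphatase · Technique – FITC-channel fluorescence of OMFP product · Schedule – 20 min at room temperature, dark · Evaluation – control-normalized % inhibition with plate pattern correction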
# Casp6 inh = blocks human caspase-6 cleavage activity; P55212; purified caspase-6, Z-VEID-R110 cleavage fluorescence; 350,000 compounds, 0.53% hits; inhibition, % at 12.5 µM;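 active means mean inhibition across replicates at least about 35%, with every replicate also reaching that limit, limit read from the data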
# Scp-1 inhibitor = Scp-1 (human) phosphatase inhibition; Q9GZU7; Recombinant Scp1, phosphopeptide, malachite green phosphate absorbance; inhibition, % at 20 µM; 340,000 compounds, 0.88% hits; AID 493091;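 active means inhibition above about 50% at 20 µM, limit read from the data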
# Target sequence (Q9GZU7 76-261 limits assumed): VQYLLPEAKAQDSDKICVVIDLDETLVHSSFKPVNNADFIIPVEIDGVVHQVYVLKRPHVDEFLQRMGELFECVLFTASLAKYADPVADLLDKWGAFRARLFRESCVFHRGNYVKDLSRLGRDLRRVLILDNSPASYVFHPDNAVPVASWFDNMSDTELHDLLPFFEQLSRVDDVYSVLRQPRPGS
#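 System: truncated SCP-1 phosphatase (76-261aa); medium: Tris acetate buffer pH 5.5 with MgCl2 and Tween-20; incubation: 45 min room-temperature reaction, 5 min colour, 30 min stabiliser; compound: single 20 µM dose, 1% DMSO; reagent: Phosphorylated 17-residue peptide substrate; read-out: % inhibition at 20 µM; technique: colorimetric free-phosphate detection, absorbance 630 nm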
# LMPTP inh = LMPTP (human) inhibition. P24666. recombinant LMPTP-A, OMFP fluorogenic substrate, fluorescence intensity. inhibition, % at 20 µM. 360,000 compounds, 0.22% hits. AID 651560;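 active means compounds that cut the enzyme signal by at least half of the control window in the single-dose screen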
#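 Test system: LMPTP-A, protein tyrosine phosphatase of low molecular weight; Input: 0.625 nM enzyme; Incubation: 50 min dark incubation at room temperature; Signal: endpoint fluorescence intensity from OMFP dephosphorylation; Read-out basis: % inhibition versus control wells.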
# SUMO1 PPI mod = alters human SUMO1 binding to SIM partners; 360,000 compounds, 0.33% hits; inhibition, % at 20 µM; P63165; AID 602429; SUMO1 binding to a labelled peptide, TR-FRET, 1 h; in the data active means inhibition above about 37%
# Target sequence (P63165 whole entry, looked up): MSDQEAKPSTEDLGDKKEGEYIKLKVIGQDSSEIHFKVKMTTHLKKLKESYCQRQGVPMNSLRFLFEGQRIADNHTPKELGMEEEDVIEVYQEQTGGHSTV
# DNMT1 block = blocks human DNA methyltransferase DNMT1; P26358; DNMT1 molecular beacon, Hinp1I cleavage, fluorescence; inhibition (reported as % activation of signal), % at 10 µM; 360,000 compounds, 0.83% hits; in the data active means inhibition above about 50%
# Numbers stand for hits; – = inactive; · = no result given; + = active, no number. The list is not random: actives were taken first. Their share in the collection is about 1.7%.
SMILES,STEP inh,Casp6 inh,Scp-1 inhibitor,LMPTP inh,SUMO1 PPI mod,DNMT1 block
Cc1ccnc2nc(C(=O)OCC(=O)c3ccc(NC(=O)CC(C)C)cc3)nn12,–,–,–,–,–,–
CN(C)C(CNC(=O)c1sc2ccccc2c1Cl)c1ccco1 (stereo unspecified),–,–,·,–,–,–
N=c1c(C(=O)NCc2ccco2)cc2c(=O)n3ccccc3nc2n1C1CCCC1,–,99.2,–,–,–,–
CCCNC(=O)N1CC2(CN(CC3CC3)C2)c2c([nH]c3cc(OC)ccc23)[C@@H]1CO,·,–,·,·,·,·
Cc1csc(NC(=O)c2ccc(Br)s2)n1,–,–,77,–,–,–
CC(C)C(CCNC(=O)CN1C(=O)c2ccccc2C1=O)c1ccco1 (stereo unspecified),–,·,–,–,–,–
N#CC(c1ccc(Cl)nn1)c1ccc(Cl)cc1Cl (stereo unspecified),–,·,–,–,–,–
O=c1oc2cc(O)ccc2cc1-c1nc2c(s1)CCc1ccccc1-2,–,·,–,–,–,+
CC(C)(C)c1cc(-c2csc(Nc3ccccc3)[n+]2Cc2ccc(C(=O)O)cc2)cc(C(C)(C)C)c1O,–,·,–,–,41.9,–
COc1ccc(CCn2c(C3CCCCC3)nc3c(c(=O)c4ccccc4n3C)c2=O)cc1,98,–,–,104,–,–
O=c1oc2ccccc2n1CCn1c2ccccc2c2nc3ccccc3nc21,–,·,–,73.0,–,62.0
O=C(Nc1ccc(C(F)(F)F)cc1)N[C@@H]1CC[C@@H](CC(=O)N2CCCCC2)O[C@@H]1CO,·,–,·,·,·,·
CN(C)CCCn1c2c3ccccc3ccc2c2oc(=O)c3ccccc3c21,–,–,–,–,–,77
Cc1ccc(C)c(/C=C(\C(=O)O)c2ccc(S(=O)(=O)N3CCCCC3)s2)c1,–,37.4,–,–,–,–
COc1ccc(S(=O)(=O)NCc2cccs2)cc1,55.1,·,58.9,–,–,–
O=C(O)CSc1cc(NS(=O)(=O)c2ccc(Cl)cc2)c2ccccc2c1O,–,96,–,–,–,–
Cc1ccc2nc3n(c(=O)c2c1)CCCCC3,–,·,–,–,–,–
CC(=O)Nc1ccc(CNc2nc(NCc3cccs3)nc3ccsc23)cc1,–,–,·,61,–,–
Cc1ccc(C2(COC(=O)C(C)C)CO2)c(OC(=O)C(C)C)c1 (stereo unspecified),–,–,–,–,–,–
COc1ccc(C2(c3ccc(OC)cc3)NC(=O)N(CC(=O)Nc3ccc(N4CCOCC4)cc3)C2=O)cc1,–,51,–,–,–,–
COc1ccc(-c2c(C)c3cc(O)ccc3oc2=O)cc1,–,–,–,–,–,–
CCCCNC(=O)CN(c1ccc(Cl)c(Cl)c1)S(C)(=O)=O,–,·,–,–,–,–
Cn1nc(C(=O)NC2CCCCC2)c2ccccc2c1=O,–,·,–,–,–,–
Cc1csc2nc(O)c(C(=O)NCc3ccc4c(c3)OCO4)c(=O)n12,–,–,–,52.8,–,–
COc1ccccc1CNc1nc(NCc2ccc(NC(C)=O)cc2)c2sccc2n1,–,–,·,65,–,–
SMILES,STEP inh,Casp6 inh,Scp-1 inhibitor,LMPTP inh,SUMO1 PPI mod,DNMT1 block
Cc1ccc(CC(=O)Nc2ncc([N+](=O)[O-])s2)cc1,–,–,–,–,–,–
Cc1ccc(NC(=O)COC(=O)c2ccc([N+](=O)[O-])s2)c(C)c1,–,–,–,–,–,–
CN(C(=O)C1CCC(=O)N(Cc2cccc(F)c2)C1)C1CCCCC1 (stereo unspecified),–,–,–,–,–,–
Cc1noc(C)c1S(=O)(=O)Nc1ccc2c(c1)C(=O)N([C@H](C)CO)C[C@H](C)[C@@H](CN(C)C(=O)Nc1ccc3c(c1)OCO3)O2,–,–,76,–,–,–
Cc1cc2c(NC(=O)CCCC(=O)O)cccc2nn1,–,–,–,–,–,–
O=C(CCc1nnc2n(Cc3ccc(Cl)cc3)c(=O)c3ccccc3n12)N1CCN(c2ccccn2)CC1,–,·,–,63.7,–,–
O=C(Nc1ccccn1)c1ccc(Br)s1,–,–,–,–,–,–
Cc1ccc(-c2nc3ccc(Cl)cn3c2Cc2ccsc2)cc1,–,37.3,·,–,–,–
